# Screens from PubChem BioAssay.
# In the library only some 3.7% were active in any assay of this set; here they are far more common.
# hERG rescue: hERG rescue from dofetilide block, primary screen, cell-based, CHO-hERG, FluxOR thallium flux, dofetilide IC70 | dofetilide IC70 present | activation (rescue from dofetilide block), less the hit threshold, % at 10 µM | Voltage-gated inwardly rectifying potassium channel KCNH2 (Homo sapiens), Q12809 | 0.51% of 310,000 active | AID 1511, 2009;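 active = activation above the mean of controls blocked by dofetilide plus 5 SD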;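 also: thallium influx through hERG after potassium depolarization seen as dye fluorescence rise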
# KCNK3 inh: human KCNK3 channel inhibitors, primary screen, CHO cells, FluxOR thallium flux, B-score | FluxOR fluorescence; hits give low values | Potassium channel subfamily K member 3 (Homo sapiens), O14649 | B-score at 10 µM | 0.84% of 340,000 active;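 active = B-score under library mean minus 4 SD, starting fluorescence ratio at most library mean plus 5 SD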;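 also: more negative B-score means stronger inhibition of thallium flux through KCNK3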
# KCNQ1 inh: inhibitors of human KCNQ1 channel, primary screen, cell-based, thallium flux, high-throughput | Potassium voltage-gated channel subfamily KQT member 1 (Homo sapiens), P51787 | CHO-K1 KCNQ1, FluxOR thallium flux fluorescence; hits give high values | B-score at 10 µM | 1.3% of 310,000 active | AID 2642, 2010;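 active = compounds whose thallium flux B-score, printed positive for inhibition, exceeds three library SD while starting fluorescence stays within three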;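 also: channel opened by potassium depolarization with thallium stimulus after 20 min compound exposure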
# Kir21 inh: inhibitors of mouse Kir2.1 inward-rectifier potassium channel | Inward rectifier potassium channel 2 (Mus musculus), P35561 | HEK293-Kir2.1, FluxOR thallium flux fluorescence; hits give low values | B-score at 10 µM | 0.85% of 310,000 active | AID 1672, 2009;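 active = fluorescence ratio B-score at or below minus 3 SD of library scores, with starting-brightness B-score within 2 SD, cut at about -4.2 in these data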;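 also: channel flux triggered by added potassium and thallium sulfate stimulus; B-score of peak minus minimum fluorescence over baseline after thallium stimulus; more negative B-score means stronger Kir2.1 block with less thallium influx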
# KCNK9 block: KCNK9 potassium channel inhibitors, primary screen, HEK293 cells, thallium flux; AID 488922, 2010; FluxOR thallium flux fluorescence; hits give low values; 1.2% of 310,000 active; B-score at 10 µM;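 active = ratio B-score over 3 SD below the library mean, with starting fluorescence within 5 SD of its mean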;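 also: negative B-score means less thallium flux so channel inhibition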
# Target sequence (Q9NPC2 whole entry, looked up): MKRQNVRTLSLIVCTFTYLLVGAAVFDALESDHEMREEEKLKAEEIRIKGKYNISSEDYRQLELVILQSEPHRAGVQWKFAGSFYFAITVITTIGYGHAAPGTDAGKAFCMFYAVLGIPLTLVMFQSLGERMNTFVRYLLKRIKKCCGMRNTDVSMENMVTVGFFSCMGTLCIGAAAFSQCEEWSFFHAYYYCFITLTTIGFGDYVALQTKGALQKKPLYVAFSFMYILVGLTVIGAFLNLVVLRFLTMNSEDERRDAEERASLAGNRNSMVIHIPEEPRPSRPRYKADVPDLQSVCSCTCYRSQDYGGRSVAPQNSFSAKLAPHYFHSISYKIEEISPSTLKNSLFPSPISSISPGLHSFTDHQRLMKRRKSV
# KCNQ1 act: potentiators or activators of KCNQ1 channel, primary screen, cell-based, thallium flux, high-throughput. CHO-K1 KCNQ1, thallium flux FluxOR fluorescence; hits give high values. B-score at 10 µM. 0.35% of 310,000 active. AID 2648, 2010;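 active = fluorescence ratio B-score, a plate-corrected score, at least three library SD, with initial intensity B-score within 5 SD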
#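 Medium – assay buffer, equal DMSO in all wells · Material – CHO-K1 cell line with stable KCNQ1 potassium channel expression · Signal – kinetic FluxOR thallium fluorescence, 10-s 1-Hz baseline, 110-s post-stimulus read · Compound – single concentration per compound, DMSO matched to controls · Schedule – 37 °C overnight plating, 90-min dark dye load, 20-min compound pretreatment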
# An asterisk follows results filed as active; i = inactive; x = no result shown.
SMILES,hERG rescue,KCNK3 inh,KCNQ1 inh,Kir21 inh,KCNK9 block,KCNQ1 act
CCCCC(=O)Nc1cccc(-c2ccc3nncn3n2)c1,-1,i,i,0.04,i,i
CCOc1ccc(CCNC(=O)c2cc(-c3ccccc3)c(N3CCOCC3)s2)cc1OCC,-5,i,6*,0.27,i,i
O=C1c2cccc3c([N+](=O)[O-])ccc(c23)C(=O)N1c1ccc(Cl)cn1,-19,i,7*,-5*,i,i
CC(C)CC(NC(=O)c1ccc(Cl)cc1)C(=O)OCC(=O)c1ccc2c(c1)NC(=O)CO2 (centres undefined),-7,i,i,-0.88,i,13*
Cc1ccnc(NC(=O)CCC(=O)N(CC(=O)NCCc2ccccc2)c2ccccc2F)c1,-10,i,i,-0.3,i,i
CN(Cc1cccc(F)c1)C(=O)CNS(=O)(=O)c1ccc2ccccc2c1,-2,i,i,-0.42,i,i
CN(c1nc(-c2ccc(Br)cc2)cs1)C1CCS(=O)(=O)C1 (centres undefined),-13,i,i,-0.35,i,i
Cc1ccc(NC(=O)c2c([N+](=O)[O-])c(C(C)(C)C)nn2C)cc1,24*,i,i,1.5,i,i
CCOC(=O)c1ccc(S(=O)(=O)NNC(=O)Cc2csc(C)n2)cc1,x,i,x,x,x,x
O=C(NNC(=O)C1CCCCC1)c1ccncc1,-7,i,i,-1.4,i,i
OCCN1CCN(Cc2cccc(Oc3ccc(Cl)cc3)c2)CC1,-16,i,i,-5.2*,i,i
CCOC(=O)C1CCN(S(=O)(=O)c2c(Cl)ccc3nonc23)CC1,-19,i,i,-1.1,i,9*
COc1ccc(/C=N/NC(=O)c2ccccc2)cc1CN1CCN(c2ccc(F)cc2)CC1,-6,i,i,-1.2,i,i
COCCN1C(=O)N[C@@H](c2cccc(F)c2)C(C(=O)OC)=C1C,4.9*,i,i,-0.02,i,i
CCN(C(=O)CCc1nc(-c2ccc(OC)cc2)no1)c1cc(OC)ccc1OC,-8,i,i,-0.78,-7.6*,i
O=C(c1ccccc1)c1ccc(C(=O)N2CCOCC2)cc1,-8,i,i,1.2,i,i
CC(O)[C@H]1CC[C@H]2[C@@H]3CC[C@H]4C[C@H](O)CC[C@]4(C)[C@H]3[C@H](O)C[C@]12C (some centres undefined),x,i,x,x,x,x
CN(CC(O)COc1ccccc1F)C1CCCCC1 (centres undefined),-2,i,i,1.2,i,i
Cc1cc(C)cc(NC(=S)NCC2CCN(C(C)c3ccccc3)C2)c1 (centres undefined),-17,i,i,-4.9*,i,i
O=C(NC(=S)Nc1cccc(Cl)c1N1CCOCC1)c1cccs1,17*,i,i,-0.05,i,i
Cc1cccc(/C=C2/Sc3ccc(C(=O)NCCN4CCCC4)cc3NC2=O)c1,-32,i,6*,-2.8,i,i
CC(C)(C)c1ccccc1OCCOCCSc1ncccn1,-10,i,i,0.24,-7.5*,i
CCc1ccc(NC(=O)C(=O)NNC(=O)c2cccc(OC)c2)cc1,38*,i,i,1.5,i,76*
Cc1cc(=S)[nH]c2c(C)cccc12,5.0*,i,i,0.07,i,i
CC1CC2=C(NC(=S)NC2c2ccccc2F)/C(=C/c2ccccc2F)C1 (centres undefined),-11,i,6*,2.3,i,i
SMILES,hERG rescue,KCNK3 inh,KCNQ1 inh,Kir21 inh,KCNK9 block,KCNQ1 act
Cc1ccc(C(C)C)c(OCC(=O)Nc2ccc(N3CCOCC3)cc2N2CCOCC2)c1,x,i,x,x,x,x
Cc1ccc(S(=O)(=O)N(C)CC(=O)NNC(=O)CCC(=O)c2ccc(F)cc2)cc1,x,i,x,x,x,x
C=CCn1c(Oc2ccc(C=O)cc2OCC)nc2c1c(=O)n(C)c(=O)n2C,-6,i,i,0.23,i,i
Nc1nc(=S)[nH]c2c1C1(CCCCC1)Cc1ccccc1-2,-3,i,i,1.4,i,i
O=c1c(C(c2ccccc2)c2c(O)sc3ccccc3c2=O)c(O)sc2ccccc12,-9,i,i,2.5,-8.2*,i
CCC(C)NC(C(=O)Nc1ccc(Cl)c([N+](=O)[O-])c1)c1ccccc1 (centres undefined),-17,i,i,0.15,-7*,i
CC(=O)C1=C(c2cccc([N+](=O)[O-])c2)N(C(C)=O)n2c(C)nnc2S1,-17,i,7*,-1.1,i,i
CC(=O)C1=C(O)C(=O)N(c2ccc(O)cc2)C1c1ccccc1Cl (centres undefined),-12,i,i,-0.06,i,i
Cc1nc(C(C)NC(=O)CCc2nnc(-c3ccsc3)o2)cs1 (centres undefined),-4,i,i,0.26,i,i
COc1ccc2c(c1)OC[C@H]1[C@H]2N2C(=O)[C@H](C)NC(=O)[C@@]2(C)[C@H]1c1ccccc1,x,i,x,x,x,x
COc1cccc(NC(=O)C(c2ccccc2)N2CCCCC2)c1 (centres undefined),-10,i,i,-1.4,i,i
CC(C)CC(=O)NC(=S)Nc1nc(-c2ccc(Cl)cc2)cs1,-4,i,i,-0.9,i,i
CC1(c2ccc(Cl)cc2)NC(=O)CS1 (centres undefined),-4,i,i,-0.19,i,i
COc1ccc(NC(=S)N2CCN(S(=O)(=O)c3ccc(F)cc3)CC2)cc1,-10,i,i,0.64,i,i
Cc1nc(SCc2cccc(F)c2)c2oc3ccccc3c2n1,5.0*,i,i,0.21,i,i
CCN(CC)S(=O)(=O)c1cccc(C(=O)NC(C(=O)NC2=NCCS2)C(C)C)c1 (centres undefined),-6,i,i,-1.1,i,i
COc1ccc(NS(=O)(=O)c2cccc(C(=O)NCc3ccccc3CN3CCOCC3)c2)cc1,x,i,x,x,x,x
Cc1ccc(NC(=O)/C(=C/c2cccc([N+](=O)[O-])c2)NC(=O)C2CCCCC2)c(C)c1,-9,i,i,2.7,i,i
Cc1ccc(CSc2nnc(-c3ccc4c(c3)OCO4)o2)cc1,-9,i,i,-1.4,i,i
COc1ccccc1NC(=O)c1cccc2c(Br)cccc12,2,i,i,0.52,i,i
COC(=O)C1=C(C(=O)OC)[C@@H]2N(Cc3ccccc3)c3ccccc3[C@@]23C[C@@H](C(=O)OC)N(C(=O)CC(C)C)C3=N1,-4,i,i,-0.41,-7.9*,i
C=CCN(CC=C)C(=O)c1cccc(OC2CCN(CC(C)(C)C)CC2)c1,-10,i,i,1.9,i,i
COc1ccc([C@H]2/C=C\CN(C(=O)c3ccccc3)[C@@H](C)C(=O)N2Cc2ccc(F)cc2)cc1,-12,i,i,-0.03,i,i
